Compound activity (PubChem BioAssay)
Most compounds without a hit are left out; they make up all but 6.4% or so of the library.
MPTP inh: inhibitors of mitochondrial permeability transition pore. isolated mouse mitochondria, Ca2+ swelling absorbance, 30 min. inhibition, % at 10 µM. 360,000 tested, 1.4% active. AID 602449;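 active = inhibition of 50% or more, scaled per plate between neutral and stimulator controls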;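 also: 0% = DMSO wells given calcium and 100% = 1 mM EGTA wells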
Tb MetRS inh: blocks T. brucei methionyl-tRNA synthetase activity. 360,000 tested, 0.4% active. purified T. brucei MetRS, ATP depletion, Kinase-Glo luminescence. inhibition, % at 11.9 µM;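 active = inhibition above a per-plate cutoff of the control wells' mean inhibition plus 3 SD, cut at about 5.5% in these data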;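 also: 0% = DMSO wells median and 100% = median of wells with control inhibitor compound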
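Dosing: 11.9 µM compound single dose, 0.9% DMSO; Assay system: purified T. brucei MetRS enzyme; Measured by: Kinase-Glo luciferase luminescence reporting remaining unconsumed ATP; Schedule: 15 min plus 2 h at 25 °C.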
EBV gp42 block: inhibitors of Epstein-Barr virus glycoprotein 42 | inhibition, % (tested at 21.74 µM) | 220,000 tested, 0.42% active | Fluorescence polarization binding assay, mP read-out | AID 1085; in the data active = inhibition above about 50%
Target sequence (Q1HVG2 whole entry, looked up): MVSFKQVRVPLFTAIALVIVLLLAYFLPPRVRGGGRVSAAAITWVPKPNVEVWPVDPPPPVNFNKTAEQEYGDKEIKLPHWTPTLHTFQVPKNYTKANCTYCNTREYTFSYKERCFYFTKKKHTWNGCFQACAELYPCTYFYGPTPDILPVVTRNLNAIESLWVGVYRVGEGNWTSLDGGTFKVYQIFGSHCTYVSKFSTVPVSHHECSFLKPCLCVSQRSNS
WT yeast gro inh: growth inhibition of WT yeast, mitochondrial fusion screen. inhibition, % at 10 µM. 190,000 tested, 2.1% active. mitochondrial fusion phenotypic screen, WT strain; in the data active = inhibition above about 58%; tested in S. cerevisiae
CHOP inhibitor: CHOP inhibition in unfolded protein response. CHO-K1 CHOP-promoter luciferase, tunicamycin-induced, 15-18 h. inhibition, % at 10 µM. 220,000 tested, 3.8% active;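 active = compounds that reduced the stress-induced luciferase reporter signal by more than about 70% of percent inhibition, limit read from the data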;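 also: 0% = tunicamycin plus vehicle and 100% = wells without tunicamycin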
NR3A LBD binder: modulates the human NR3A ligand-binding domain; NR3A LBD differential scanning fluorimetry, Tm shift; 0% = protein alone, 100% = glycine-bound protein; Tm shift relative to glycine control, % at 25 µM; 340,000 tested, 2.5% active; AID 1259313;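 active = melting temperature shift of at least 10% of the positive control shift, at one fixed dose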
The depositor's hits bear a star.

`CC(C)(C)OC(=O)N1CCC[C@H]1C(=O)N1CCC[C@H]1C(=O)NCc1ccc(F)cc1F` gave MPTP inh 0.8 and Tb MetRS inh 0.0.
O=C(Nc1ccc2oc(-c3ccncc3)nc2c1)c1ccc2c(c1)OCCO2 was read as MPTP inh 0.2, Tb MetRS inh -1.7, EBV gp42 block -2.7, CHOP inhibitor -9.0 and NR3A LBD binder -0.4.
COc1ccc(N2CCN(C(CNC(=O)C(=O)NCCC3=CCCCC3)c3ccco3)CC2)cc1 (stereo not given) was read as MPTP inh 3.9, Tb MetRS inh -0.4, EBV gp42 block -15.4, WT yeast gro inh 17.6, CHOP inhibitor 87.0* and NR3A LBD binder 4.1.
Screening CCc1nnc(NS(=O)(=O)c2ccc(NC(=O)c3ccc(Cl)cc3)cc2)s1 returned MPTP inh 0.3, Tb MetRS inh 0.1, EBV gp42 block -4.8, WT yeast gro inh 6.5, CHOP inhibitor 28.1 and NR3A LBD binder -7.1.
Cc1[nH]n(-c2ccccc2)c(=S)c1C=Nc1cccc([N+](=O)[O-])c1 was read as MPTP inh -2.1, Tb MetRS inh -0.2, EBV gp42 block -36.7, WT yeast gro inh 9.8, CHOP inhibitor 79.9* and NR3A LBD binder 6.2.
O=C(CSc1nc2ccccc2[nH]1)Nc1ccc2[nH]c(=O)[nH]c2c1 was read as MPTP inh -2.7, Tb MetRS inh 0.2 and NR3A LBD binder 1.9.
For Cc1ccc([N+](=O)[O-])cc1S(=O)(=O)NCCc1c(C)[nH]c2c(C)cccc12 the results were MPTP inh 1.6, Tb MetRS inh -0.5, EBV gp42 block -6.0, WT yeast gro inh -15.2, CHOP inhibitor 7.2 and NR3A LBD binder 33.0*.
Screening CC(C)OCCCNC(=O)[C@H]1N2C(=O)c3ccccc3C2SC1(C)C (stereo not given in full) returned MPTP inh -0.5, Tb MetRS inh -0.7 and NR3A LBD binder -0.3.
Screening O=C(COC(=O)C1CC2C=CC1C2)Nc1ccc2c(c1)OC(F)(F)O2 (stereo not given) returned MPTP inh 26.1, Tb MetRS inh -1.2, EBV gp42 block -12.5, WT yeast gro inh 10.6, CHOP inhibitor 90.7* and NR3A LBD binder -4.9.
Screening O=C(O)c1ccccc1-c1nc2ccccc2[nH]1 returned MPTP inh -1.4, Tb MetRS inh -0.5, EBV gp42 block 2.7, WT yeast gro inh 1.8, CHOP inhibitor -18.3 and NR3A LBD binder -0.5.
For Cc1cc(C)n2nc(-c3sccc3-n3c(C)ccc3C)cc2n1 the results were MPTP inh -0.9, Tb MetRS inh -1.2, EBV gp42 block 0.1, WT yeast gro inh 11.7, CHOP inhibitor 76.3* and NR3A LBD binder -8.1.
COc1ccc(/C=N/NC(=O)c2[nH]c3ccc(Br)cc3c2-c2ccccc2)cc1 was read as MPTP inh 45.5, Tb MetRS inh -0.8, EBV gp42 block -1.3, WT yeast gro inh -5.9, CHOP inhibitor -8.3 and NR3A LBD binder 18.2*.
Cc1nc2ccc(-c3nc4ccccc4o3)cc2[nH]1 was read as MPTP inh 0.1, Tb MetRS inh -1.0, EBV gp42 block -14.3, WT yeast gro inh 2.9, CHOP inhibitor 6.8 and NR3A LBD binder -4.2.
For CCCc1nc(N2CCOCC2)c(C#N)c2c1CCCC2 the results were MPTP inh 0.7, Tb MetRS inh -1.9, EBV gp42 block 0.9, WT yeast gro inh 5.3, CHOP inhibitor 53.6 and NR3A LBD binder 2.7.
CCOC(=O)c1sc(NC(=O)c2ccc(S(=O)(=O)N3CCOCC3)cc2)cc1C was read as MPTP inh 3.6, Tb MetRS inh -0.1, EBV gp42 block 13.0, WT yeast gro inh 4.9, CHOP inhibitor 26.1 and NR3A LBD binder 20.4*.
Screening CCCCN1CC(COCc2ccccc2)Oc2ccccc2S1(=O)=O (stereo not given) returned MPTP inh -1.1, Tb MetRS inh -1.1 and NR3A LBD binder 16.8*.
For Oc1ccccc1-c1cc(-c2ccccc2)no1 the results were MPTP inh 0.5, Tb MetRS inh -0.7, EBV gp42 block -6.8, WT yeast gro inh -6.0, CHOP inhibitor 43.6 and NR3A LBD binder 19.1*.
Screening CC(C)Nc1nc(NCCO)nc2ccccc12 returned MPTP inh 0.5 and Tb MetRS inh 0.3.
Screening COc1cc(/C=N/Nc2ccc(C(F)(F)F)cn2)ccc1O returned MPTP inh 1.2, Tb MetRS inh -0.3, EBV gp42 block -10.9, WT yeast gro inh 1.5, CHOP inhibitor 27.9 and NR3A LBD binder 30.4*.
Screening O=C1C/C(=C\c2c(F)cccc2Cl)N2CCC1CC2 returned MPTP inh 0.4, Tb MetRS inh 0.8, EBV gp42 block -9.5, WT yeast gro inh 5.3, CHOP inhibitor 3.2 and NR3A LBD binder -3.5.
CC(C)NS(=O)(=O)c1ccc(OCC(=O)N2CCCC2)cc1 was read as MPTP inh -0.3, Tb MetRS inh -0.6, EBV gp42 block -23.2, WT yeast gro inh -16.3, CHOP inhibitor -2.1 and NR3A LBD binder 0.8.
`CCCCNC(=O)CCn1c(=O)c2ccccc2n(Cc2ccccc2C)c1=O` gave MPTP inh 0.0, Tb MetRS inh -0.6, EBV gp42 block -1.4, WT yeast gro inh -19.2, CHOP inhibitor 5.5 and NR3A LBD binder -3.7.
Screening NC(=O)c1ccsc1NC(=O)COC(=O)c1ccc(Cl)c(N)c1 returned MPTP inh -1.1, Tb MetRS inh -0.5 and NR3A LBD binder 23.2*.
Screening Cc1ccc(C)c2nc3sc(C(=O)N4CCCc5ccccc54)c(N)c3cc12 returned MPTP inh 2.0, Tb MetRS inh -0.2, EBV gp42 block 141.7*, WT yeast gro inh 45.6, CHOP inhibitor -5.2 and NR3A LBD binder 2.6.
For C=CCN1C(=O)C(=O)N(CC(=O)NCC(=O)Nc2ccc(F)c(F)c2F)C1=O the results were MPTP inh -0.4, Tb MetRS inh -0.5 and NR3A LBD binder 1.2.
For O=C1c2ccccc2C(=O)N1CCN1CCCCC1 the results were MPTP inh -4.7, Tb MetRS inh -1.4, EBV gp42 block -8.6, WT yeast gro inh 65.6*, CHOP inhibitor 13.3 and NR3A LBD binder -0.6.
`COc1ccc(CC(=O)NCc2csc(-c3cccs3)n2)cc1OC` gave MPTP inh 4.3, Tb MetRS inh -0.8, EBV gp42 block -11.1, CHOP inhibitor 19.5 and NR3A LBD binder -2.2.
Screening Cc1ccc(NS(=O)(=O)c2ccc(NC(=O)c3ccc(-c4ccccc4)cc3)cc2)c(C)c1 returned MPTP inh -0.5, Tb MetRS inh 0.5 and NR3A LBD binder 10.1*.
NC(=O)c1c(NC(=O)CSc2nnc(-c3ccco3)n2-c2ccccc2)sc2c1CCC2 was read as MPTP inh 1.5, Tb MetRS inh -1.1, EBV gp42 block 67.5*, WT yeast gro inh 0.1, CHOP inhibitor 9.6 and NR3A LBD binder -4.1.
`O=[N+]([O-])c1ccc(-c2nc(Nc3cccc(O)c3)c3ccccc3n2)cc1` gave MPTP inh 2.8, Tb MetRS inh 0.8 and NR3A LBD binder 30.1*.
`O=C(CSc1nncs1)Nc1ccc(N2CCCCC2)cc1` gave MPTP inh -1.3, Tb MetRS inh -0.1 and NR3A LBD binder 1.7.
`Cc1ccc(/C=N/c2sc3c(c2C#N)CCCCC3)o1` gave MPTP inh 1.0, Tb MetRS inh 1.1, EBV gp42 block -7.0, WT yeast gro inh 9.5, CHOP inhibitor 77.3* and NR3A LBD binder -1.7.
